The source of these data is publication PMC10957407 (Food Chemistry: X, 2024).

Common to all, as to format: binding, Balb/c mice
The subject of one test is 1-G12. The experiment in a line: icELISA with mAb 1-G12. Particulars: for CR: mAb 1-G12, CR%=IC50 6-GG/IC50 test compound x100%; for IC50: mAb 1-G12, specific evaluation (Table 1, Fig. 3D). An outline of the steps: (§1)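 Ascites-derived mAbs (caprylic acid–ammonium sulfate purified) from female Balb/c mice immunized with hapten–BSA. Plates coated with hapten–OVA in carbonate buffer (0.5 mol L−1, pH 9.6), blocked with 5% skim milk, washed with PBST, and detected with goat anti-mouse IgG-HRP; reaction stopped with 2 mol L−1 H2SO4. Analyte stocks (1 mg/mL, 70% methanol) were diluted in 10% methanol-PBS. IC50 values were fitted, and cross-reactivity was calculated for capsaicinoids, gingerol derivatives and eight other compounds.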

A further test has as its system 1-F12. Nature of the test: icELISA with mAb 1-F12. Particulars: for CR: mAb 1-F12, CR%=IC50 6-GG/IC50 test compound x100%; for IC50: mAb 1-F12, specific evaluation (Table 1, Fig. 3B). An outline of the steps: as §1
The next test has as its system 1-D6. Nature of the test: icELISA with mAb 1-D6. Particulars: for IC50: mAb 1-D6, specific evaluation (Table 1, Fig. 3C); for CR: mAb 1-D6, CR%=IC50 6-GG/IC50 test compound x100%. Summed up:
as §1

Values after ≈ are worked out from the molar mass of the structure shown.

One may read the IC50 as the concentration that inhibits the measured activity by half. Read a high IC50 as weaker potency in that assay. Regarding `COc1cc(/C=C/C(=O)O)ccc1O` [Ferulic acid], the CR in the test on 1-G12 is on record as less than 14.01%; in the test with 1-F12 it was less than 12.66%; in the test with 1-D6, 3.07%. The IC50 with 1-D6 came to 1927.36 ng/mL (≈ 9.93 µM).

For the molecule `COc1ccc(/C=C/C(=O)O)cc1O` [IsoFerulic acid], the IC50 in the test with 1-G12 was greater than 4000 ng/mL; in the test with 1-F12, greater than 4000 ng/mL; with 1-D6 it was 2128.07 ng/mL (≈ 11 µM). Moreover, the CR is on record as less than 14.01% in the test with 1-G12, less than 12.66% with 1-F12 and 2.78% with 1-D6.

Turning to `COc1cc(/C=C/C(=O)O)ccc1O` [Trans-Ferulic acid], the IC50 with 1-G12, with 1-F12 and in the test with 1-D6 was greater than 4000 ng/mL in each case. Also, the CR in the test on 1-G12 is given as less than 14.01%; in the test on 1-F12, less than 12.66%; in the test on 1-D6 it was less than 1.48%.

Turning to `COc1cc(C(=O)O)ccc1O` [Vanillic acid], the figures for the IC50 in the test on 1-G12, in the test with 1-F12 and in the test on 1-D6 were greater than 4000 ng/mL, greater than 4000 ng/mL and 1717.20 ng/mL (≈ 10.2 µM), respectively. Also, the CR is recorded as less than 14.01% in the test on 1-G12, less than 12.66% in the test on 1-F12 and 3.45% with 1-D6.

As to `COc1cc(C=O)ccc1O` [Vanillin], the IC50 is greater than 4000 ng/mL in the test with 1-G12, greater than 4000 ng/mL in the test with 1-F12 and 1981.61 ng/mL (≈ 13 µM) in the test on 1-D6. In addition, the CR in the test on 1-G12 is less than 14.01%; in the test on 1-F12 it was less than 12.66%; with 1-D6, 2.99%.
